MT stabilizer – microtubule stabilizers in HeLa cells; HeLa tubulin immunostaining HCS, 24 h; share of cells brighter than vehicle mean+2SD; % tubulin-high responders, % at 10 µM; 200,000 compounds, 0.83% hits; AID 2205;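 active = plate Z-score above 3 for both tubulin-high and condensed-nucleus cell shares, with cell loss under 80%, at 10 µM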;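 note: anti alpha tubulin signal scored within the nucleus-defined area of each cell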
CHOP inhibitor – blocks CHOP induction under ER stress; CHO-K1 CHOP-promoter luciferase, tunicamycin-induced, 15-18 h; AID 2732; 220,000 compounds, 3.8% hits; inhibition, % at 10 µM;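 active = compounds that reduced the stress-induced luciferase reporter signal by more than about 70% of percent inhibition, limit read from the data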;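 note: 0% = tunicamycin plus vehicle and 100% = wells without tunicamycin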
b-catenin transl – modulators of beta-catenin nuclear translocation. HeLa beta-catenin nuclear translocation, immunofluorescence imaging. nuclear translocation activity, % at 5 µM. 190,000 compounds, 0.3% hits. AID 1665;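 active = nuclear translocation activity above 50% at 5 µM, with a well cell count of 50 or more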;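 note: per-cell ratio of nuclear to cytoplasmic median beta-catenin stain intensity; plate controls were DMSO negative control for no effect and GSK-3 inhibitor IX positive control for full effect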
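Signal – beta-catenin immunofluorescence imaging with DAPI · Test system – human HeLa cell line · Dosing – 5 µM primary single dose, 0.1% DMSO, 0.02–20 µM confirmation series · Measure – % activation, nuclear-to-cytoplasmic median beta-catenin signal ratio per cell · Incubation – 24 h compound exposure at 37°C, 5% CO2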
Autophagy HCS – modulators of autophagy. MEF GFP-LC3 puncta imaging; test concentration mostly 10 µM. calls only at 10 µM (by protocol). 190,000 compounds, 0.98% hits. AID 463193;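 active = percentage of spot-positive cells more than 3 SD above its plate mean, without a fluorescence outlier flag or 80% toxicity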;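 note: spot-positive cell cutoff set from DMSO-treated cells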
Dynein transport – blocks dynein driven cargo transport along microtubules; 3617.4 mouse cells, GR-EGFP nuclear translocation imaging; test concentration mostly 20 µM; stimulated with dexamethasone, 1 µM; active compounds read low; 220,000 compounds, 0.47% hits; z-score, hits read low;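 active = plate z-score of nuclear minus cytoplasmic receptor signal below a set negative limit, without overly bright fluorescence or cell loss, cut at about -3.5 in these data, passing the limit was not always enough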;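 note: z-score of nuclear minus cytoplasmic ring GR-EGFP intensity difference per well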
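Buffer or medium – tet-free medium with charcoal-stripped serum · Signal – automated 10x imaging of fixed Hoechst-stained cells · Also added – dexamethasone agonist, 1.0 µM final, for 30 min · Incubation – induction 48 h, compound 1 h, agonist 30 min · Read-out – GR-EGFP nuclear translocation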
Lmaj promast – reduces viability of Leishmania major promastigotes; 200,000 compounds, 9% hits; resazurin fluorescence viability; inhibition, % at 10 µM; AID 1063; in the data active = inhibition above about 50%;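 note: promastigotes grown with compound for 44 hours at 28 °C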
* hit, by the source's call; i = inactive; / = not tested or not shown; + = active, no number. Rows were chosen to be rich in hits. Some 12% of all compounds tested hit in one or more screens of this group.

SMILES	MT stabilizer	CHOP inhibitor	b-catenin transl	Autophagy HCS	Dynein transport	Lmaj promast
CCC(C)NC(=O)Nc1ccc(F)c(Cl)c1 (centres undefined)	2	-7	0	i	-0.01	96*
COc1ccccc1N1CCN(S(=O)(=O)CC23CCC(CC2=O)C3(C)C)CC1 (centres undefined)	2	35	/	i	-0.52	1
CCN1CCCC1CNC(=O)CS(=O)(=O)Cc1nc(-c2ccccc2C)oc1C (centres undefined)	9	8	-2	/	-0.79	4
O=C(NC(=S)Nc1ccc(N2CCN(C(=O)c3ccccc3)CC2)cc1)c1cccs1	5	60	-2	i	0.81	92*
Cc1nc2sc(C(c3ccco3)N3CCN(c4ccccc4F)CC3)c(O)n2n1 (centres undefined)	3	15	-7	i	-0.18	40
Cc1ccc(NC(=O)c2cc(-c3ccco3)on2)cc1C	4	-31	0	i	-0.76	-1
CCCOc1c(OC)cccc1C1CC(=O)Nc2cc3c(cc21)OCO3 (centres undefined)	37*	47	-1	i	0.87	2
COc1ccc(-c2nc(SC(CC(=O)NCCN3CCOCC3)c3cccs3)n[nH]2)cc1 (centres undefined)	5	15	-1	i	-1.1	-4
CCCCCOc1ccc(CSCCNC(=S)Nc2ccccc2)cc1	2	65	-2	i	0.19	53*
CCCc1cc(=O)oc2c3c(c4c(c12)OC(C)(C)C=C4)OC(C)C(C)C3O (centres undefined)	/	5	2	/	-0.16	/
COc1ccc(NC(=O)c2nn(C34CC5CC(CC(C5)C3)C4)cc2[N+](=O)[O-])cc1	5	22	-1	i	0.73	96*
COc1ccc(C2CCN(CC(=O)N(C)C)CC2O)cc1 (centres undefined)	5	-5	-2	i	-0.51	-5
O=C(CCNc1ccc(F)c(Cl)c1)c1ccco1	2	/	-1	i	-0.77	96*
COc1cccc2c(=O)c(SC(F)(F)C(F)C(F)(F)F)c(C)[nH]c12 (centres undefined)	8	-9	-6	i	0.091	29
COCCn1nnnc1C(C(C)C)N(Cc1ccccc1)Cc1cc2cc(OC)ccc2[nH]c1=O (centres undefined)	3	44	-2	i	-0.99	13
CC(=O)Nc1ccc(C(=O)n2nc(C)cc2C)cc1	3	20	0	i	-0.83	-7
Cc1ccc(S(=O)(=O)N2CCN(C(=O)c3ccccc3)CC2)c(C)c1NS(C)(=O)=O	3	9	-5	i	-0.73	-7
C=CCN(CC=C)CCOc1cccc(Oc2ccccc2)c1	2	87*	2	i	2.4	97*
COc1cc(C)c(Cl)cc1S(=O)(=O)n1cnc(C)c1	2	17	/	i	0.31	89*
CN1c2ccsc2/C(=N/NC(=O)c2c(F)cccc2F)CS1(=O)=O	1	-38	-4	i	1.5	-4
Cc1cc(NS(=O)(=O)c2ccc(NC(=O)c3cc4cc(Br)ccc4oc3=O)cc2)no1	1	91*	0	i	-0.59	-11
COc1cc(C(=O)Nc2ccc3c(c2)CCN3C(C)=O)cc(OC)c1OC	22*	9	0	i	-0.25	-3
C=CCc1ccc(OCCOCCNCCCC)c(OC)c1	1	56	0	+	0.1	96*
O=C(Cn1c(=O)c(=O)n(Cc2ccccc2)c2ccc(Cl)cc21)NCC1CCCO1 (centres undefined)	3	6	-5	i	0.13	4
COc1ccc(C(=O)NC(Nc2ccccc2)C(Cl)(Cl)Cl)cc1 (centres undefined)	2	20	-1	i	3.3	99*
SMILES	MT stabilizer	CHOP inhibitor	b-catenin transl	Autophagy HCS	Dynein transport	Lmaj promast
CSc1ccc(CN2CCN(CC=C(C)C)C(CCO)C2)cc1 (centres undefined)	6	2	0	i	-0.44	65*
CCCCCCCCNC(=O)/C(C#N)=C/c1ccccc1[N+](=O)[O-]	7	94*	-3	i	-0.28	58*
CNc1sc(C(=O)c2ccc(F)cc2)c(N)c1-c1nc2ccccc2s1	4	84*	/	i	-0.76	2
O=C(Oc1cccc2cccnc12)c1ccc(N2C(=O)C3C4CCC(C4)C3C2=O)cc1 (centres undefined)	3	7	1	i	-0.5	99*
COc1ccc2c(c1)C(c1ccc([N+](=O)[O-])cc1)=NNC(c1ccco1)=N2	2	-21	/	i	-0.29	10
CCOc1cnn(-c2cc(Oc3ccc(C)cc3)ncn2)c(=O)c1Cl	2	45	/	i	-0.3	-2
COc1ccccc1N1CCN(CCCC(=O)c2ccc(F)cc2)CC1	2	11	-2	i	0.37	2
COc1ccc(-c2nc3ccccc3n2OC(C)C(=O)O)cc1 (centres undefined)	3	-20	-1	i	-0.13	-4
BrC(=C\c1ccccc1)/C=N/Nc1nc(N2CCOCC2)nc(N2CCOCC2)n1	2	66	0	i	-0.64	86*
CCCCCNCc1ccc(Br)cc1	3	26	-1	i	-1.1	87*
O=C(O)C1=C[C@H](c2csc3ccccc23)C[C@H](OCc2ccc(CO)cc2)O1	3	4	-3	i	0.76	-10
O=C(NCCCO)c1cc([N+](=O)[O-])cc2c1C=Cc1ccccc1O2	3	22	2	i	1.1	97*
Cc1ccc(S(=O)(=O)N(C)c2ccc3sc(C)nc3c2)cc1	18*	9	-2	i	-1.1	-5
C=CCc1ccc(OCCCCN2CCC(C)CC2)c(OC)c1	6	-1	-1	i	-0.26	89*
CCOc1ccc(/C(O)=C2/C(=O)C(=O)N(c3ncccn3)C2c2ccccc2)cc1 (centres undefined)	6	-20	-2	i	-0.68	-7
CC(OC(=O)c1cc(S(=O)(=O)N(C)c2ccccc2)ccc1Cl)C(=O)Nc1ccc2c(c1)OCCO2 (centres undefined)	2	35	0	i	0.92	65*
O=c1cc(Nc2ccc3c(c2)OCCO3)[nH]c(=O)n1-c1ccc(Br)cc1	4	21	-1	i	0.74	-8
CCOC(=O)c1cnc(-n2nc(C)cc2C)nc1N1CC(C)OC(C)C1 (centres undefined)	2	/	/	i	-0.99	67*
CC1CCC(C(C)C)C(OCC(O)C[N+]2(C)CCCCC2)C1 (centres undefined)	2	-8	0	i	-0.86	-5
CCOC(=O)C1(CCOc2ccccc2)CCN(Cc2cccn2-c2ncccn2)CC1	3	41	0	i	-0.48	41
O=C(CCN1C(=O)/C(=C/C=C/c2ccccc2)SC1=S)Nc1nc2ccccc2s1	2	29	-1	i	1.5	0
CC1(C)CC(=O)c2cnc(N3CCN(c4ccccc4)CC3)nc2C1	3	87*	-2	i	-0.092	3
Cn1c(Cn2nnc(-c3ccccc3)n2)nnc1SCc1ccccc1Cl	2	18	-6	i	-0.31	7
CCc1ccc2[nH]c(=O)c(CN(CCN(CC)CC)C(=O)Nc3ccccc3OC)cc2c1	3	60	-1	+	-0.6	28

Screens (PubChem)
